# Assay outcomes (PubChem BioAssay)
# An excerpt weighted towards active compounds, which were near 5.9% of everything screened.
# Pf Dd2 growth = P. falciparum Dd2 growth inhibition; SYBR Green, 72 h; active compounds read low; activity change, % at 10 µM; 2.3% of 94,000 active; AID 1159554; in the data active = activity change below about -80%; inconclusive = no clear call, values can overlap the other calls
# IDH1 R132H inh = inhibitors of human IDH1 R132H. IDH1 R132H reductase, diaphorase/resazurin fluorescence, 60 min. 0.18% of 70,000 active. O75874. inhibition, % at 10 µM; in the data active = inhibition above about 34%; inconclusive = no clear call, values can overlap the other calls; inactive = below about 11%;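 also: 0% = DMSO and 100% = no enzyme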
# Target sequence (O75874 whole entry R132H): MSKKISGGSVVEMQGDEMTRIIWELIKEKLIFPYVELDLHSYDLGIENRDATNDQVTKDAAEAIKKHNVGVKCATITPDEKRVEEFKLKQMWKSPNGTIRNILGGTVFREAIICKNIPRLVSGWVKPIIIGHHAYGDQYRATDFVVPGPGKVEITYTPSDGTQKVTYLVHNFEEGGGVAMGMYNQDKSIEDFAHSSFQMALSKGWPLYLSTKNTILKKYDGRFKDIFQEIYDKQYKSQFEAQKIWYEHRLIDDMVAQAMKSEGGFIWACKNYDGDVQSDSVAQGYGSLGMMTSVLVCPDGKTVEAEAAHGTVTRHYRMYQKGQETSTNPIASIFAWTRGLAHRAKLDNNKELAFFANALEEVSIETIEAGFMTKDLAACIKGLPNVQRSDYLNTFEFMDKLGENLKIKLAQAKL
# KDM4C inh = inhibitors of human demethylase GASC-1 KDM4C; GST-KDM4C 2-372, H3K9me3 peptide, LANCE TR-FRET; inhibition, % at 12.5 µM; 0.15% of 96,000 active; AID 720574;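 active = mean replicate inhibition above about 25%, with at least 55% of replicates also reaching it, limit read from the data, passing the limit was not always enough; inconclusive = only one of those two conditions met; inactive = neither condition met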
#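 System: N-terminal GST-fused human GASC-1 (KDM4C) fragment, residues 2-372; amount: enzyme final amount 10 nM; incubation: reaction 30 min RT, detection step 1 h RT; medium: HEPES buffer, pH 7.5, plus ascorbate; technique: LANCE TR-FRET, Eu antibody, ULight-streptavidin, EDTA, ex 340 nm, em 618/671 nm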
# T cruzi growth-1 = blocks T. cruzi growth in NIH3T3 culture; 5.9% of 77,000 active; inhibition, % at 8.34 µM; T. cruzi beta-gal in NIH3T3, GalScreen luminescence, 90 h;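 active = mean inhibition above about 93%, with at least 55% of replicates each passing it, limit read from the data, passing the limit was not always enough; inconclusive = only one of those two conditions holds; inactive = neither condition holds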
# T cruzi growth-2 = inhibitors of T. cruzi proliferation. shares compounds with T cruzi growth-1. T. cruzi beta-gal in NIH3T3, GalScreen luminescence, 90 h. inhibition, % at 8.35 µM. 72% of 5,600 active;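 active = mean replicate inhibition above about 95% and at least 55% of replicates individually reaching it, limit read from the data; inconclusive = only one of the two criteria is met; inactive = neither criterion is met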
# T cruzi growth-3 = Trypanosoma cruzi proliferation inhibition; inhibition, % at 2.09 µM; T. cruzi beta-gal in NIH3T3, GalScreen luminescence, 90 h; shares compounds with T cruzi growth-1; 21% of 5,600 active;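 active = mean inhibition above about 95%, with at least 55% of replicates also reaching it, limit read from the data; inconclusive = meets just one of the two conditions; inactive = meets neither condition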;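 also: plate controls were neutral control median for no effect and positive control median for full effect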
# 3T3 cytotox = NIH/3T3 (mouse) viability loss; 14% of 5,600 active; cytotoxicity (signal decrease), % at 8.35 µM; shares compounds with T cruzi growth-1; NIH/3T3 viability, CellTiter-Glo ATP luminescence, 90 h;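 active = mean signal decrease across replicates above about 35% based on untreated-well scatter, with enough replicates individually passing, limit read from the data; inconclusive = no rule stated though some were filed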;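 also: 0% = median of neutral control wells and 100% = median of positive control wells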
# 3T3 cytotox 2 = kills mouse NIH/3T3 fibroblasts; shares compounds with T cruzi growth-1; NIH/3T3 viability, CellTiter-Glo ATP luminescence, 90 h; inhibition, % at 24.9 µM; 56% of 5,600 active; AID 651744;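 active = mean loss of cell viability signal at or above a set limit, and enough replicates individually reaching it; inconclusive = meets only the mean limit or only the replicate share; inactive = meets neither condition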;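 also: 0% = median of neutral control wells and 100% = median of positive control wells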
# The depositor's hits bear a star; ? = inconclusive; . = not tested or not shown.
SMILES,Pf Dd2 growth,IDH1 R132H inh,KDM4C inh,T cruzi growth-1,T cruzi growth-2,T cruzi growth-3,3T3 cytotox,3T3 cytotox 2
O=C(Nc1ccccc1)N1CCCCN2[C@H](C1)[C@H](c1ccc(-c3ccccc3F)cc1)[C@@H]2CO,17,.,-1,113*,108*,60,14,?
C[C@H](CO)N1C[C@H](C)[C@H](CN(C)C(=O)Nc2ccccc2)OCc2ccccc2-c2c(n(C)c3ccccc23)C1=O,-14,-5,-1,49,.,.,.,.
C[C@H]1CCCCO[C@H](CN(C)C(=O)Nc2ccc(F)cc2)[C@@H](C)CN([C@@H](C)CO)C(=O)c2cc(NC(=O)Nc3ccccc3)ccc2O1,-51,.,0,?,108*,88,15,11
CC(C)C#Cc1cnc2c(c1)C(=O)N([C@H](C)CO)C[C@H](C)[C@H](CN(C)C(=O)Nc1ccc(F)cc1)O2,-18,1,-1,116*,-51,28,15,86*
COc1ccc(NC(=O)N(C)C[C@H]2Oc3cc(-c4ccc(C)cc4)ccc3S(=O)(=O)N([C@H](C)CO)C[C@H]2C)cc1,-75,0,-3,102*,104*,71,1,-1
Cn1cnnc1SCC(=O)N1c2ccccc2Sc2ccc(C(F)(F)F)cc21,.,0,.,.,.,.,.,.
C[C@H](CO)N1C[C@H](C)[C@H](CN(C)Cc2ccc(C(=O)Nc3ccccc3N)cc2)Oc2ccc(NS(=O)(=O)c3cccs3)cc2C1=O,-85*,.,-1,115*,104*,90,14,49*
C/C=C/c1ccc(C2[C@@H]3CN(Cc4cccc(OC)c4)C[C@H]2N3)cc1 (stereo not given in full),-19,.,0,.,.,.,.,.
CO[C@@H](CN(C)S(=O)(=O)c1ccc(Cl)cc1)[C@@H](C)CN([C@H](C)CO)S(=O)(=O)c1cccc(Cl)c1,-40,-1,-3,?,92,56,54*,79*
O=C(CSc1nc2ccc(NC(=O)c3ccccc3Br)cc2s1)Nc1ccccc1,.,0,.,.,.,.,.,.
C[C@@H]1CCCCO[C@H](CN(C)Cc2ccc(Cl)c(Cl)c2)[C@@H](C)CN([C@H](C)CO)C(=O)c2cc(NS(=O)(=O)c3cccs3)ccc2O1,-21,.,0,116*,105*,2,9,57*
C[C@H](CO)N1C[C@H](C)[C@H](CN(C)S(=O)(=O)c2ccc(Cl)cc2)Oc2ccc(NS(=O)(=O)c3ccc(F)cc3)cc2C1=O,-34,0,-2,?,98*,45,40*,?
COCC(=O)N(C)C[C@@H]1Oc2cc(C#Cc3ccccc3)ccc2S(=O)(=O)N([C@H](C)CO)C[C@H]1C,-77,0,-3,71,.,.,.,.
CCCC#Cc1ccc2c(c1)O[C@H](CN(C)Cc1ccccn1)[C@H](C)CN([C@@H](C)CO)S2(=O)=O,.,-3,2,59,.,.,.,.
CC(C)CC#Cc1ccc([C@H]2[C@H](CO)N3CCCCN(C(=O)NC4CCCC4)C[C@@H]23)cc1,-35,.,-2,113*,93,87,43*,103*
COc1ccc(C)cc1NC(=O)C(C)NS(=O)(=O)c1ccc(Cl)cc1 (stereo not given),.,1,.,.,.,.,.,.
COc1ccc2c3c([nH]c2c1)[C@@H](CO)N(Cc1cc(F)ccc1F)CC31CN(C(C)=O)C1,-74,.,0,.,.,.,.,.
COc1ccc(S(=O)(=O)N(C)C[C@@H]2Oc3ncc(C#Cc4cccc(F)c4)cc3C(=O)N([C@H](C)CO)C[C@@H]2C)cc1,-77,0,-3,?,107*,77,30,48*
CC(=O)OC1=C(C(=O)c2ccccc2)N(C)S(=O)(=O)c2ccccc21,.,-1,.,.,.,.,.,.
CC(C)(C)OC(=O)NC1(/C=N/NC(=O)CCCCCC(=O)NO)CCCC1,.,0,.,.,.,.,.,.
